Measured values as given in ChEMBL document CHEMBL3792365, “Dioxol and dihydrodioxin analogs of 2- and 3-phenylacetonitriles as potent anti-cancer agents with nanomolar activity against a variety of human cancer cells” (2016).
The source made the active and inactive calls. No cut-off for these calls is given here.

How the values were obtained:
[1] = Growth inhibition of human HCT116 cells after 48 hrs by sulforhodamine B assay; assay type: functional; settings: HCT-116, 48 h
In short: (§1)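 Five-dose testing against a 60-line human tumor cell panel. GI50 is the drug concentration giving a 50% reduction in net protein increase relative to untreated control cells.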

MCF7 = experiment: Growth inhibition of human MCF7 cells after 48 hrs by sulforhodamine B assay; assay type: functional; settings: MCF7, 48 h; in short: as §1
[2] = Growth inhibition of human SNB19 cells after 48 hrs by sulforhodamine B assay; assay type: functional; settings: SNB-19, 48 h
In short: (§2)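 Five-dose concentration series run across a panel of 60 human tumour cell lines. GI50 is taken as the drug concentration giving a 50% reduction in net protein increase relative to untreated control cells.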

[3] = Growth inhibition of human OVCAR4 cells after 48 hrs by sulforhodamine B assay; assay type: functional; settings: OVCAR-4, 48 h; in short: as §2
[4] = Growth inhibition of human UO31 cells after 48 hrs by sulforhodamine B assay; assay type: functional; settings: UO-31, 48 h
In short: (§3)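 Five-dose testing across the 60-line human tumour cell panel. GI50 is the drug concentration that gives a 50% reduction in net protein increase relative to control cells.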

[5] = Growth inhibition of human RPMI8226 cells after 48 hrs by sulforhodamine B assay; assay type: functional; settings: RPMI-8226, 48 h; in short: as §2
MDA-MB-468 = experiment: Growth inhibition of human MDA-MB-468 cells after 48 hrs by sulforhodamine B assay; assay type: functional; settings: MDA-MB-468, 48 h; in short: as §1
MDA-MB-231 = experiment: Growth inhibition of human MDA-MB-231 cells after 48 hrs by sulforhodamine B assay; assay type: functional; settings: MDA-MB-231, 48 h; in short: as §1
NCI-H23 = experiment: Growth inhibition of human NCI-H23 cells after 48 hrs by sulforhodamine B assay; assay type: functional; settings: NCI-H23, 48 h; in short: as §2
U-251 = experiment: Growth inhibition of human U251 cells after 48 hrs by sulforhodamine B assay; assay type: functional; settings: U-251, 48 h; in short: as §2
[6] = Growth inhibition of human DU145 cells after 48 hrs by sulforhodamine B assay; assay type: functional; settings: DU-145, 48 h; in short: as §1
[7] = Growth inhibition of human MOLT4 cells after 48 hrs by sulforhodamine B assay; assay type: functional; settings: MOLT-4, 48 h; in short: as §2
[8] = Growth inhibition of human SF295 cells after 48 hrs by sulforhodamine B assay; assay type: functional; settings: SF-295, 48 h; in short: as §2
[9] = Growth inhibition of human UACC62 cells after 48 hrs by sulforhodamine B assay; assay type: functional; settings: UACC-62, 48 h; in short: as §3
[10] = Growth inhibition of human SKOV3 cells after 48 hrs by sulforhodamine B assay; assay type: functional; settings: SK-OV-3, 48 h; in short: as §2
[11] = Growth inhibition of human COLO205 cells after 48 hrs by sulforhodamine B assay; assay type: functional; settings: COLO 205, 48 h; in short: as §1
NCI-H522 = experiment: Growth inhibition of human NCI-H522 cells after 48 hrs by sulforhodamine B assay; assay type: functional; settings: NCI-H522, 48 h; in short: as §2
[12] = Growth inhibition of human NCI-ADR-RES cells after 48 hrs by sulforhodamine B assay; assay type: functional; in short: as §2
KM12 = experiment: Growth inhibition of human KM12 cells after 48 hrs by sulforhodamine B assay; assay type: functional; settings: KM12, 48 h; in short: as §1
[13] = Growth inhibition of human Hs 578T cells after 48 hrs by sulforhodamine B assay; assay type: functional; in short: as §1
Tubulin (Homo sapiens) [14] = biological target: T1, Tubulin (Homo sapiens) (UniProt P68371+Q9H4B7+P0DPH7+P68366+Q13509+Q71U36+P04350+Q3ZCM7+P07437+P68363+Q9BQE3+Q6PEY2+Q13885+Q9BVA1+Q9BUF5); experiment: Induction of tubulin depolymerization (unknown origin) in slow phase assessed as depolymerization rate at 10 uM (reference value: 1.3 +/- 0.1 10^-5AU/sec); assay type: protein-complex assay
K562 = experiment: Growth inhibition of human K562 cells after 48 hrs by sulforhodamine B assay; assay type: functional; settings: K562, 48 h; in short: as §1
Tubulin (Homo sapiens) [15] = biological target: T1, Tubulin (Homo sapiens); experiment: Inhibition of tubulin polymerization (unknown origin) in rapid phase assessed as polymerization rate at 100 uM (reference value: 8.6 +/- 0.4 x 10^-4AU/sec); assay type: protein-complex assay
HT-29 = experiment: Growth inhibition of human HT-29 cells after 48 hrs by sulforhodamine B assay; assay type: functional; settings: HT-29, 48 h; in short: as §1
Tubulin (Homo sapiens) [16] = biological target: T1, Tubulin (Homo sapiens); experiment: Induction of tubulin depolymerization (unknown origin) in slow phase assessed as depolymerization rate at 100 uM (reference value: 1.3 +/- 0.1 10^-5AU/sec); assay type: protein-complex assay
Tubulin (Homo sapiens) [17] = biological target: T1, Tubulin (Homo sapiens); experiment: Inhibition of tubulin polymerization (unknown origin) in rapid phase assessed as polymerization rate at 10 uM (reference value: 8.6 +/- 0.4 x 10^-4AU/sec); assay type: protein-complex assay
Tubulin (Homo sapiens) [18] = biological target: T1, Tubulin (Homo sapiens); experiment: Inhibition of tubulin polymerization (unknown origin) in rapid phase; assay type: protein-complex assay
Tubulin (Homo sapiens) [19] = biological target: T1, Tubulin (Homo sapiens); experiment: Induction of tubulin depolymerization (unknown origin) in slow phase; assay type: protein-complex assay
Tubulin (Homo sapiens) [20] = biological target: T1, Tubulin (Homo sapiens); experiment: Induction of tubulin depolymerization (unknown origin) in slow phase assessed as depolymerization rate at 10 to 100 uM; assay type: protein-complex assay
Tubulin (Homo sapiens) [21] = biological target: T1, Tubulin (Homo sapiens); experiment: Inhibition of tubulin polymerization (unknown origin) in rapid phase assessed as polymerization rate at 10 to 100 uM; assay type: protein-complex assay

Row | Compound | GI50 [1] | GI50 (MCF7) | GI50 [2] | GI50 [3] | GI50 [4] | GI50 [5] | GI50 (MDA-MB-468) | GI50 (MDA-MB-231) | GI50 (NCI-H23) | GI50 (U-251) | GI50 [6] | GI50 [7] | GI50 [8] | GI50 [9] | GI50 [10] | GI50 [11] | GI50 (NCI-H522) | GI50 [12] | GI50 (KM12) | GI50 [13] | further results
1 | COc1ccc(/C(C#N)=C/c2ccc3c(c2)OCCO3)cc1OC | 2.71 µM | 0.86 µM | 4.08 µM | 11.2 µM | 5.01 µM | 4.81 µM | 1.11 µM | 4.69 µM | 6.61 µM | 3.97 µM | 4.69 µM | 8.85 µM | 2.49 µM | 1.04 µM | 3.24 µM | 2.77 µM | 2.8 µM | 1.52 µM | 1.59 µM | 5.56 µM | –
2 | COc1ccc(/C=C(\C#N)c2ccc3c(c2)OCO3)cc1 | 0.22 µM | 0.08 µM | 0.75 µM | – | 0.58 µM | 0.49 µM | 0.28 µM | 2.11 µM | 0.86 µM | 0.43 µM | 0.59 µM | 0.45 µM | 0.2 µM | 0.59 µM | 0.4 µM | 0.14 µM | 0.04 µM | 0.08 µM | 0.07 µM | 0.46 µM | Activity (Tubulin (Homo sapiens) [14]): 1.8 ×10⁻⁵ AU/sec; GI50 (K562): 0.04 µM; Activity (Tubulin (Homo sapiens) [15]): 8.9 ×10⁻⁴ AU/sec; GI50 (HT-29): 0.06 µM; Activity (Tubulin (Homo sapiens) [16]): 2 ×10⁻⁵ AU/sec; Activity (Tubulin (Homo sapiens) [17]): 8 ×10⁻⁴ AU/sec
3 | COc1ccc(/C(C#N)=C/c2ccc3c(c2)OCCO3)cc1 | 6.33 µM | 3.01 µM | > 100 µM | 24.9 µM | > 100 µM | > 100 µM | 4.29 µM | 69.3 µM | > 100 µM | > 100 µM | > 100 µM | > 100 µM | 10.6 µM | 8.68 µM | > 100 µM | > 100 µM | > 100 µM | 4.45 µM | 4.26 µM | > 100 µM | –
4 | N#C/C(=C\c1cccc2ccccc12)c1ccc2c(c1)OCO2 | 3.72 µM | 1.99 µM | 6.29 µM | 8.25 µM | 6.48 µM | 4.49 µM | 2.11 µM | 5.11 µM | 6.45 µM | 3.85 µM | 6.94 µM | 4.99 µM | 2.96 µM | 2.63 µM | 3.58 µM | 2.58 µM | 2.89 µM | 2.52 µM | 3.77 µM | 3.54 µM | GI50 (K562): 0.79 µM; GI50 (HT-29): 3.02 µM
5 | COc1ccc(/C=C(\C#N)c2ccc3c(c2)OCO3)c(OC)c1 | 2.68 µM | 0.85 µM | 6.95 µM | 1.65 µM | 6.66 µM | 3.23 µM | 0.69 µM | 3.36 µM | 6.33 µM | – | 3.62 µM | 2.81 µM | 1.75 µM | 2.32 µM | 2.75 µM | 1.59 µM | 2.58 µM | 2.41 µM | 2.25 µM | 3.62 µM | GI50 (K562): 0.39 µM; GI50 (HT-29): 0.71 µM
6 | COc1cc(/C(C#N)=C/c2ccc3c(c2)OCCO3)cc(OC)c1OC | 0.03 µM | 0.04 µM | 0.19 µM | 0.26 µM | – | 0.06 µM | 0.03 µM | 0.17 µM | 0.16 µM | 0.05 µM | 0.13 µM | 0.62 µM | 0.02 µM | 0.03 µM | 0.04 µM | 0.12 µM | 0.05 µM | 0.03 µM | 0.05 µM | 0.07 µM | Activity (Tubulin (Homo sapiens) [14]): 1.6 ×10⁻⁵ AU/sec; Activity (Tubulin (Homo sapiens) [15]): 2 ×10⁻⁴ AU/sec; inhibition (Tubulin (Homo sapiens) [18]): Dose-dependent effect; Activity (Tubulin (Homo sapiens) [16]): 3.2 ×10⁻⁵ AU/sec; Activity (Tubulin (Homo sapiens) [19]): Dose-dependent effect; Activity (Tubulin (Homo sapiens) [17]): 6.9 ×10⁻⁴ AU/sec
7 | N#C/C(=C\c1cc2ccccc2s1)c1ccc2c(c1)OCO2 | 0.04 µM | 0.09 µM | 0.23 µM | 1.27 µM | 0.08 µM | 0.19 µM | 0.38 µM | 0.18 µM | 0.32 µM | 0.06 µM | 0.21 µM | 0.07 µM | 0.04 µM | 0.06 µM | 0.06 µM | 0.03 µM | 0.02 µM | 0.04 µM | 0.05 µM | 0.08 µM | Activity (Tubulin (Homo sapiens) [20]): inactive; GI50 (K562): 0.04 µM; inhibition (Tubulin (Homo sapiens) [21]): inactive; GI50 (HT-29): 0.03 µM
8 | COc1ccc(/C=C(\C#N)c2ccc3c(c2)OCO3)c2ccccc12 | 2.41 µM | 0.61 µM | 4.24 µM | 3.79 µM | 6.24 µM | 3.85 µM | 0.51 µM | 2.43 µM | 5.09 µM | 2.71 µM | 3.49 µM | 3.71 µM | 1.91 µM | 1.51 µM | 2.35 µM | 1.61 µM | 2.37 µM | 1.65 µM | 2.39 µM | 2.63 µM | GI50 (K562): 0.53 µM; GI50 (HT-29): 1.6 µM
